{
  "source": "ChEMBL document CHEMBL5030540",
  "about": "(J Med Chem, 2021)",
  "key": {"Mu-type opioid receptor [1]": {"biological_target": "T1, Mu-type opioid receptor (Homo sapiens, UniProt P35372)", "T1 sequence (P35372 whole entry)": "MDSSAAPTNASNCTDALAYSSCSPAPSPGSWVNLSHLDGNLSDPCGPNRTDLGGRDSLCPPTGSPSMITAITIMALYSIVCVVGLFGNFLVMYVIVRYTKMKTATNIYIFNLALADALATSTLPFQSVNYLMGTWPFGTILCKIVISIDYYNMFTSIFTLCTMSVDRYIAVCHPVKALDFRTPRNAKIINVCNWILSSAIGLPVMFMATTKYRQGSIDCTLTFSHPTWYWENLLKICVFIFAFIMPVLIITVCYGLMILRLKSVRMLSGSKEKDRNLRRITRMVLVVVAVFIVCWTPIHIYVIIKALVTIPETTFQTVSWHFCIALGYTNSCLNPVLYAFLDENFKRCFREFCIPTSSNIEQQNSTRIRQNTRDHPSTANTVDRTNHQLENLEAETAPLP", "assay": "Agonist activity at human MOR expressed in HEK293T cells assessed as inhibition of forskolin-stimulated cAMP accumulation incubated for 30 mins by Glo-sensor cAMP assay", "type": "functional, cell-based", "procedure,_shortened": "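HEK293T cells transiently co-transfected with human MOR and a luciferase-based cAMP biosensor. Gαi-mediated cAMP inhibition read by luminescence. EC50 given as pEC50 ± SEM, triplicate runs.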"}, "Mu-type opioid receptor [2]": {"biological_target": "T1, Mu-type opioid receptor", "assay": "Agonist activity at human MOR expressed in HEK-293T cells assessed as inhibition of forskolin-stimulated cAMP accumulation incubated for 30 mins by Glo-sensor cAMP assay relative to DAMGO", "type": "functional, cell-based", "conditions": "HEK293T", "procedure,_shortened": "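HEK293T cells transiently co-transfected with human MOR and a luciferase-based cAMP biosensor. Gαi-mediated cAMP inhibition read by luminescence. […] EC50 given as pEC50 ± SEM, triplicate runs.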"}, "Mu-type opioid receptor [3]": {"biological_target": "T1, Mu-type opioid receptor", "assay": "Agonist activity at human MOR receptor expressed in HTLA cells co-expressing TEV-fused-beta-arrestin2 assessed as induction of beta-arrestin2 recruitment by Tango assay", "type": "functional, cell-based", "procedure,_shortened": "(§1)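 HTLA cells expressing TEV-fused β-arrestin2 transiently transfected with a human MOR Tango construct. β-arrestin2 recruitment measured. […] Mean pEC50 ± SEM and Emax% ± SEM from triplicate runs.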"}, "Mu-type opioid receptor [4]": {"biological_target": "T1, Mu-type opioid receptor", "assay": "Agonist activity at human MOR receptor expressed in HTLA cells co-expressing TEV-fused-beta-arrestin2 assessed as induction of beta-arrestin2 recruitment by Tango assay relative to DAMGO", "type": "functional, cell-based", "procedure,_shortened": "as §1"}, "[5]": {"assay": "Toxicity in C57BL/6 mouse model assessed as conditioned place preference at 10 mg/kg, IP", "type": "organism-based", "conditions": "in vivo", "procedure,_shortened": "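Counterbalanced two-compartment place conditioning in C57BL/6J mice. […] Time on drug-paired side over a 20 min test compared with preconditioning by Welch-corrected t test.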"}, "[6]": {"assay": "Toxicity in C57BL/6 mouse model assessed as charcoal distance travel at 15 mg/kg, sc measured after 3 hrs by gastrointestinal transit assay (reference value: 29.5 +/- 1 cm)", "type": "organism-based", "conditions": "in vivo"}, "Mu-type opioid receptor [7]": {"biological_target": "T1, Mu-type opioid receptor", "assay": "Agonist activity at human MOR expressed in CHO-K1 cells co-expressing beta-arrestin2 assessed as beta-arrestin2 EFC recruitment measured after 90 mins by PathHunter assay", "type": "functional, cell-based", "procedure,_shortened": "(§2)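 CHO-K1 cells stably expressing human μOR grown to confluency and seeded overnight at 37 °C, 5% CO2. 5× dilution series of compound in Opti-MEM added for 90 min at 37 °C. Detection reagent then added for 60 min at room temperature in the dark, and chemiluminescence read.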"}, "Mu-type opioid receptor [8]": {"biological_target": "T1, Mu-type opioid receptor", "assay": "Agonist activity at human MOR expressed in CHO-K1 cells co-expressing beta-arrestin2 assessed as beta-arrestin2 EFC recruitment measured after 90 mins by PathHunter assay relative to control", "type": "functional, cell-based", "procedure,_shortened": "as §2"}, "Mu-type opioid receptor [9]": {"biological_target": "T1, Mu-type opioid receptor", "assay": "Partial agonist activity at human MOR expressed in HEK293T cells co-expressing Galpha-RLuc8:Gbeta:Ggamma-GFP2 assessed as maximal Gi-1 activation measured after 15 mins by BRET assay relative to control", "type": "functional, cell-based", "conditions": "filed as partial agonist"}, "[10]": {"biological_target": "GABA-A receptor; anion channel (Rattus norvegicus) (UniProt O09028+P15431+P18506+P18508+P19969+P20236+P23574+P23576+P28471+P28473+P30191+P62813+P63079+P63138+Q91ZM7+Q9ES14)", "assay": "Partial agonist activity at GABAA receptor in rat brain slice assessed as induction of receptor-mediated inhibitory postsynaptic current at 10 uM by Whole cell electrophysiology", "type": "tissue-based", "conditions": "filed as partial agonist", "procedure,_shortened": "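Horizontal VTA slices (200 μm) from male Sprague–Dawley rats. Whole-cell voltage clamp at −70 mV, 33 °C, KCl internal. GABAA IPSCs isolated with 10 μM DNQX and evoked by paired pulses every 10 s. Drug (10 μM) bath applied. Mean IPSC amplitude at minutes 4–7 of drug compared with the 4 min baseline.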"}, "[11]": {"biological_target": "Voltage-dependent L-type calcium channel subunit alpha-1C (Rattus norvegicus, UniProt P22002)", "sequence (P22002 whole entry)": "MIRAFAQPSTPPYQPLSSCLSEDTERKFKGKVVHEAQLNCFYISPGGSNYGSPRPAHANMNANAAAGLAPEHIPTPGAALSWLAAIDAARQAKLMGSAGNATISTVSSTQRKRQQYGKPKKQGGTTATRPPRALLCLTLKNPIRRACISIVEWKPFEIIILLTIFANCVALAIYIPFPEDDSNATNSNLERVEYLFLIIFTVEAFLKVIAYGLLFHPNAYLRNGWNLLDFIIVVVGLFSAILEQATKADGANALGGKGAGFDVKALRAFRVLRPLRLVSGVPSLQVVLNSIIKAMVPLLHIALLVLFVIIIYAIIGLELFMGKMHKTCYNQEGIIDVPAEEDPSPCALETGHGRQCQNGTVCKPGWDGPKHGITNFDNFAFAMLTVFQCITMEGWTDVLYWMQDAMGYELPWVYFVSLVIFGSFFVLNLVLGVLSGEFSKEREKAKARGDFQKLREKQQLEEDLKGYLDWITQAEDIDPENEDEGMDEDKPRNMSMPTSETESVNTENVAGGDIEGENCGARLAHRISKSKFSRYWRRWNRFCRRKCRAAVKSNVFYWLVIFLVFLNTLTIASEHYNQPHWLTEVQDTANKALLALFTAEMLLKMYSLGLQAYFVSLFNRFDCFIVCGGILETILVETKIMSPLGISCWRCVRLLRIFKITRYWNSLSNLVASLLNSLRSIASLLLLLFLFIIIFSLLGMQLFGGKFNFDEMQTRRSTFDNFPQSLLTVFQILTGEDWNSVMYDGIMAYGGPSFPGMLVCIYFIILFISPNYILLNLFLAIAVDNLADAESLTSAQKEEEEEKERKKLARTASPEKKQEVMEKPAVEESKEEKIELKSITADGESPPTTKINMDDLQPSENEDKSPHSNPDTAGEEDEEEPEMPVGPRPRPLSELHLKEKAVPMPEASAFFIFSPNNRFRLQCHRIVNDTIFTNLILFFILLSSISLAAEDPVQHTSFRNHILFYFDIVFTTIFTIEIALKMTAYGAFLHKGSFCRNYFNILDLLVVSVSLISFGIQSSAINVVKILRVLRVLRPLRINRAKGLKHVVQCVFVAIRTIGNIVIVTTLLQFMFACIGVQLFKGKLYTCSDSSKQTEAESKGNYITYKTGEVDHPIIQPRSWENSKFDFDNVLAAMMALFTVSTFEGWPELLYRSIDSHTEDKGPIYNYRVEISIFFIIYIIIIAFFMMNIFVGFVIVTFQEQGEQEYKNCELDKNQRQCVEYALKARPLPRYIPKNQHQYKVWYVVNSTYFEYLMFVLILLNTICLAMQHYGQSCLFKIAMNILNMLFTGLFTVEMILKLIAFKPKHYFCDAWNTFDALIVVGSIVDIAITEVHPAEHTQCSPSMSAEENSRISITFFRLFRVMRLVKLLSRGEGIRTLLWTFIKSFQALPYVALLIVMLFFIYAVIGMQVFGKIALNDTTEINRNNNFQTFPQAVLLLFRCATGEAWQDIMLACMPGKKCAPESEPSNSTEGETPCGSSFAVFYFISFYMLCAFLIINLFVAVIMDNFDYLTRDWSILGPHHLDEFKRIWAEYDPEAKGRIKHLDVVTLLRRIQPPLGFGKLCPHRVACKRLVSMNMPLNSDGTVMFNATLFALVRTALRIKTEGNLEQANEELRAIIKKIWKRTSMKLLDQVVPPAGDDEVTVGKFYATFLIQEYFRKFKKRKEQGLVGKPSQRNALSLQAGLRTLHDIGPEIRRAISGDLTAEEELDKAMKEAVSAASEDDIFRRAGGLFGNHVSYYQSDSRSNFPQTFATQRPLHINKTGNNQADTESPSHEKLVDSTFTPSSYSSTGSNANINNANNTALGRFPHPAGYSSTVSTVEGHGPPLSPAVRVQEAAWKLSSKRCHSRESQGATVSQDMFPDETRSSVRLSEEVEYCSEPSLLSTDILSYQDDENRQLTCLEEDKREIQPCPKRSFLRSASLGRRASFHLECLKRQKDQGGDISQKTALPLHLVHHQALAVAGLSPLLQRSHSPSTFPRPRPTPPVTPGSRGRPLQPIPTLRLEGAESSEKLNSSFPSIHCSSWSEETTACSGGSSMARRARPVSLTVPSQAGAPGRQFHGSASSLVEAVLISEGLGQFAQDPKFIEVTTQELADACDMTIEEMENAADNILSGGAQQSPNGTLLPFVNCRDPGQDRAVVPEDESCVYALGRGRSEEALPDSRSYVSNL", "assay": "Displacement of [3H]Diltiazem from Cav1.2 in rat brain at 10 uM incubated for 120 mins by radiometric scintillation counting analysis", "type": "tissue-based", "conditions": "2 h"}, "Mu-type opioid receptor [12]": {"biological_target": "T1, Mu-type opioid receptor", "assay": "Partial agonist activity at human MOR expressed in HEK293T cells co-expressing Galpha-RLuc8:Gbeta:Ggamma-GFP2 assessed as Galpha-i/o activation measured after TRUPATH assay", "type": "functional, cell-based", "conditions": "filed as partial agonist"}, "[13]": {"biological_target": "Mu-type opioid receptor (Mus musculus) (UniProt P42866)", "sequence (P42866 whole entry)": "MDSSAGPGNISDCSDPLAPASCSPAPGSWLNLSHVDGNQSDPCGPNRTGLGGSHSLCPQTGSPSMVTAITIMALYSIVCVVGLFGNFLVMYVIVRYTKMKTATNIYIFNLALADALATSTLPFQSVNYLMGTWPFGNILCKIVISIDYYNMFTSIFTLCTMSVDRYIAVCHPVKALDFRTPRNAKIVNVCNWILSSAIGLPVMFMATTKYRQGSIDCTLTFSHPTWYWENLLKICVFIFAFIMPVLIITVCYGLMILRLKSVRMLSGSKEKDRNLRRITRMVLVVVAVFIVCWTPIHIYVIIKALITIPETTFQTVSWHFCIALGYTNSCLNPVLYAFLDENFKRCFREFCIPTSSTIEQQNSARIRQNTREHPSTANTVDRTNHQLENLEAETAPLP", "assay": "Partial agonist activity at mouse MOR expressed in HEK293T cells assessed as Nb33 recruitment by BRET assay relative to control", "type": "functional, cell-based", "procedure,_shortened": "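HEK293T cells transfected with murine MOR-NanoLuc (1 μg) and Nb33-Venus (4 μg) using PEI and used 48 h later. Cells in PBS given coelenterazine H (5 μM), ligand added at 5 min, BRET read 10 min later. Three-parameter fit; ≥3 independent trials in triplicate.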"}, "[14]": {"conditions": "HTLA230, filed as partial agonist"}},
  "note": "Calls of active or inactive are those of the source. The rule behind the calls is not given here.",
  "data": [
    {"smiles": "CC[C@@H]1CN2CC[C@@]3(O)C(=Nc4ccc(-c5ccoc5)c(OC)c43)[C@@H]2C[C@@H]1/C(=C\\OC)C(=O)OC", "values": [
      {"measurement": "EC50", "setting": "Mu-type opioid receptor [1]", "result": 535, "unit": "nM"},
      {"measurement": "Emax", "setting": "Mu-type opioid receptor [2]; filed as agonist", "result": 100, "unit": "%"},
      {"measurement": "EC50", "setting": "Mu-type opioid receptor [3]", "result": 8.04, "unit": "µM"},
      {"measurement": "Emax", "setting": "Mu-type opioid receptor [4]; HTLA230", "result": 31.3, "unit": "%"}
    ]},
    {"smiles": "CN1CC[C@]23c4c5ccc(O)c4O[C@H]2[C@@H](O)C=C[C@H]3[C@H]1C5", "note": "[MORPHINE]", "values": [
      {"measurement": "Activity", "setting": "[5]", "result": "Toxic"},
      {"measurement": "Activity", "setting": "[6]", "result": 5.07, "unit": "cm"}
    ]},
    {"smiles": "CC[C@@H]1CN2CC[C@@]3(O)C(=Nc4cccc(OC)c43)[C@@H]2C[C@@H]1/C(=C\\OC)C(=O)OC", "values": [
      {"measurement": "Emax", "setting": "Mu-type opioid receptor [2]; filed as agonist", "result": 95.5, "unit": "%"},
      {"measurement": "Emax", "setting": "Mu-type opioid receptor [4]; HTLA230", "result": "< 20", "unit": "%"}
    ]},
    {"smiles": "CC[C@@H]1CN2CCc3c([nH]c4c(-c5ccoc5)ccc(OC)c34)[C@@H]2C[C@@H]1/C(=C\\OC)C(=O)OC", "values": [
      {"measurement": "EC50", "setting": "Mu-type opioid receptor [1]", "result": 186, "unit": "nM"},
      {"measurement": "Emax", "setting": "Mu-type opioid receptor [2]; filed as agonist", "result": 78.2, "unit": "%"},
      {"measurement": "Emax", "setting": "Mu-type opioid receptor [4]; HTLA230", "result": "< 20", "unit": "%"}
    ]},
    {"smiles": "CC[C@@H]1CN2CC[C@@]3(O)C(=Nc4cccc(C)c43)[C@@H]2C[C@@H]1/C(=C\\OC)C(=O)OC", "values": [
      {"measurement": "EC50", "setting": "Mu-type opioid receptor [1]", "result": 5.25, "unit": "nM"},
      {"measurement": "Emax", "setting": "Mu-type opioid receptor [2]; filed as partial agonist", "result": 108, "unit": "%"},
      {"measurement": "EC50", "setting": "Mu-type opioid receptor [3]", "result": 10.4, "unit": "µM"},
      {"measurement": "Emax", "setting": "Mu-type opioid receptor [4]; [14]", "result": 110, "unit": "%"},
      {"measurement": "Emax", "setting": "Mu-type opioid receptor [7]", "result": 31, "unit": "%"},
      {"measurement": "Emax", "setting": "Mu-type opioid receptor [8]", "result": "< 20", "unit": "%"},
      {"measurement": "Emax", "setting": "Mu-type opioid receptor [9]", "result": 60, "unit": "%"},
      {"measurement": "Activity", "setting": "[10]", "result": "Active"},
      {"measurement": "Activity", "setting": "[11]", "result": "Active"},
      {"measurement": "Activity", "setting": "Mu-type opioid receptor [12]", "result": "Active"},
      {"measurement": "Emax", "setting": "[13]", "result": 20, "unit": "%"}
    ]},
    {"smiles": "CC[C@@H]1CN2CCc3c([nH]c4ccc(C)c(OC)c34)[C@@H]2C[C@@H]1/C(=C\\OC)C(=O)OC", "values": [
      {"measurement": "EC50", "setting": "Mu-type opioid receptor [1]", "result": 370, "unit": "nM"},
      {"measurement": "Emax", "setting": "Mu-type opioid receptor [2]; filed as agonist", "result": 96.5, "unit": "%"},
      {"measurement": "Emax", "setting": "Mu-type opioid receptor [4]; HTLA230", "result": "< 20", "unit": "%"}
    ]},
    {"smiles": "CC[C@@H]1CN2CC[C@@]3(O)C(=Nc4c(-c5ccoc5)ccc(OC)c43)[C@@H]2C[C@@H]1/C(=C\\OC)C(=O)OC", "values": [
      {"measurement": "EC50", "setting": "Mu-type opioid receptor [1]", "result": 1560, "unit": "nM"},
      {"measurement": "Emax", "setting": "Mu-type opioid receptor [2]; filed as agonist", "result": 61.8, "unit": "%"},
      {"measurement": "Emax", "setting": "Mu-type opioid receptor [4]; HTLA230", "result": "< 20", "unit": "%"}
    ]},
    {"smiles": "CC[C@@H]1CN2CCc3c([nH]c4cccc(-c5ccoc5)c34)[C@@H]2C[C@@H]1/C(=C\\OC)C(=O)OC", "values": [
      {"measurement": "EC50", "setting": "Mu-type opioid receptor [1]", "result": 93.7, "unit": "nM"},
      {"measurement": "Emax", "setting": "Mu-type opioid receptor [2]; filed as agonist", "result": 70.2, "unit": "%"},
      {"measurement": "Emax", "setting": "Mu-type opioid receptor [4]; HTLA230", "result": "< 20", "unit": "%"}
    ]},
    {"smiles": "CC[C@@H]1CN2CC[C@@]3(O)C(=Nc4c(C)ccc(OC)c43)[C@@H]2C[C@@H]1/C(=C\\OC)C(=O)OC", "values": [
      {"measurement": "EC50", "setting": "Mu-type opioid receptor [1]", "result": 11.2, "unit": "nM"},
      {"measurement": "Emax", "setting": "Mu-type opioid receptor [2]; filed as agonist", "result": 69.3, "unit": "%"},
      {"measurement": "Emax", "setting": "Mu-type opioid receptor [4]; HTLA230", "result": "< 20", "unit": "%"}
    ]},
    {"smiles": "CC[C@@H]1CN2CC[C@@]3(O)C(=Nc4cccc(-c5ccccc5)c43)[C@@H]2C[C@@H]1/C(=C\\OC)C(=O)OC", "values": [
      {"measurement": "EC50", "setting": "Mu-type opioid receptor [1]", "result": 36.2, "unit": "nM"},
      {"measurement": "Emax", "setting": "Mu-type opioid receptor [2]; filed as partial agonist", "result": 108, "unit": "%"},
      {"measurement": "EC50", "setting": "Mu-type opioid receptor [3]", "result": 19.2, "unit": "µM"},
      {"measurement": "Emax", "setting": "Mu-type opioid receptor [4]; [14]", "result": 283, "unit": "%"},
      {"measurement": "Emax", "setting": "Mu-type opioid receptor [7]", "result": 31, "unit": "%"},
      {"measurement": "Emax", "setting": "Mu-type opioid receptor [8]", "result": "< 20", "unit": "%"},
      {"measurement": "Emax", "setting": "Mu-type opioid receptor [9]", "result": 60, "unit": "%"},
      {"measurement": "Activity", "setting": "[10]", "result": "Active"},
      {"measurement": "Activity", "setting": "[11]", "result": "Active"},
      {"measurement": "Activity", "setting": "Mu-type opioid receptor [12]", "result": "Active"},
      {"measurement": "Emax", "setting": "[13]", "result": 20, "unit": "%"}
    ]},
    {"smiles": "CC[C@@H]1CN2CCc3c([nH]c4c(-c5ccccc5)ccc(OC)c34)[C@@H]2C[C@@H]1/C(=C\\OC)C(=O)OC", "values": [
      {"measurement": "EC50", "setting": "Mu-type opioid receptor [1]", "result": 1110, "unit": "nM"},
      {"measurement": "Emax", "setting": "Mu-type opioid receptor [2]; filed as agonist", "result": 50.4, "unit": "%"},
      {"measurement": "Emax", "setting": "Mu-type opioid receptor [4]; HTLA230", "result": "< 20", "unit": "%"}
    ]}
  ]
}
